Sampled rows, rich in hits. Any-hit rate of the full collection: about 0.72%.
mIAP activ – activators of mouse IAP, primary screen, biochemical, luminescence, uHTS; intestinal alkaline phosphatase [Mus musculus]; muIAP, CDP-Star luminescence, 30 min; hits give high values; 1 = vehicle-only enzyme signal, 0 = enzyme-free wells; activation factor at 10 µM; hit rate 0.24% among 330,000;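 active = activation factor of at least 2 at 20 µM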
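System: mouse IAP enzyme. Reagent: CDP-Star chemiluminescent phosphatase substrate. Benchmarks: DMSO wells, no-enzyme wells. Times: 30 min enzyme-substrate-compound incubation at room temperature. Detection: luminescence from enzymatic CDP-Star hydrolysis. Doses: test compounds delivered from DMSO solution.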
mIAP inh – inhibitors of mouse IAP, primary screen, biochemical, luminescence, uHTS. purified mouse IAP, CDP-Star luminescence, 30 min. hit rate 0.2% among 330,000. inhibition, % at 10 µM;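 active = inhibition of at least 40% at 10 µM in the primary screen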;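 note: plate controls were DMSO with enzyme for no effect and no enzyme wells for full effect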
hIAP block – human IAP inhibitors, primary screen, biochemical, luminescence, uHTS. Intestinal-type alkaline phosphatase (Homo sapiens), P09923. purified IAP, CDP-Star luminescence, 30 min. inhibition, % at 10 µM. hit rate 0.12% among 330,000. AID 2544, 2010;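 active = inhibition reaching a set limit with compound at 10 µM in the primary screen, cut at about 35% in these data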;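 note: plate controls were DMSO wells with enzyme for no effect and no-enzyme buffer wells for full effect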
Target sequence (P09923 whole entry, looked up): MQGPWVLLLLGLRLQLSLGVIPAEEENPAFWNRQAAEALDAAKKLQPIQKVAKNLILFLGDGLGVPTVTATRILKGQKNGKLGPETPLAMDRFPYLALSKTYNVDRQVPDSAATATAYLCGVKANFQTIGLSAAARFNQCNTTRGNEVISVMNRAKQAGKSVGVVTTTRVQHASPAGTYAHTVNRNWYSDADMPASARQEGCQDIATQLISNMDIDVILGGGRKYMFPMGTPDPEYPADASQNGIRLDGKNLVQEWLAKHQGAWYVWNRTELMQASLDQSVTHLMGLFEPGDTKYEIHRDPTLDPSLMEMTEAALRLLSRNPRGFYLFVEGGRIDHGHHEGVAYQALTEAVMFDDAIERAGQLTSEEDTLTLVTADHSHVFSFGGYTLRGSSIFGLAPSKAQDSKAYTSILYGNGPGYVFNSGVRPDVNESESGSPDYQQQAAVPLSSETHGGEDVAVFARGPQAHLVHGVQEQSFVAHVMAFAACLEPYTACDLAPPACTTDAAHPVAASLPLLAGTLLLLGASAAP
bIAP inh – bovine intestinal alkaline phosphatase inhibitors, primary screen, selectivity assay for TNAP inhibitor project, biochemical, bovine IAP, CDP-star luminescence | alkaline phosphatase, intestinal [Bos taurus] | purified bovine IAP, 30 min | inhibition, % at 20 µM | 190,000 tested, under 10 active;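 active = over 50% inhibition of intestinal alkaline phosphatase at 20 µM in the single-dose screen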
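System: Purified bovine intestinal alkaline phosphatase (IAP) enzyme | Input: IAP diluted 1/65,000,000 in the well | Also added: CDP-star chemiluminescent phosphatase substrate, 30 µM final | Dosing: 20 µM single dose | Times: Enzyme reaction for 30 min at room temperature | Detection: Luminescence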
hIAP activ – human IAP activators, primary screen, biochemical, luminescence, uHTS; hit rate 0.16% among 330,000; Intestinal-type alkaline phosphatase (Homo sapiens), P09923; purified human IAP, CDP-Star luminescence, 30 min; hits give high values; 1 = vehicle-only enzyme, 0 = enzyme-free background; activation factor at 10 µM;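 active = activation factor of the enzyme at least 2-fold when tested at 20 µM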
bIAP act – bovine intestinal alkaline phosphatase activators, primary screen, biochemical, bovine IAP, CDP-star luminescence; alkaline phosphatase, intestinal [Bos taurus]; purified bovine IAP, 30 min; hits give high values; fold of DMSO-control signal, blank-subtracted; activation factor at 20 µM; hit rate 0.17% among 200,000;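 active = activation factor of 2 or more at 20 µM, a signal rise over negative controls twice the positive control's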
hIAP act conf – human IAP activators, confirmation, biochemical, luminescence, single concentration, uHTS hits | shares compounds with hIAP activ | purified IAP, CDP-Star luminescence, 30 min; hits give low values | activation (%Activity, negative = activation), % at 8.3 µM | hit rate 10% among 880;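 active = at least twofold enzyme activation in any of six single-dose repeats, which the averaged readout prints as negative percent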
mIAP inh conf – inhibitors of mouse IAP, confirmation, biochemical, luminescence, single concentration; shares compounds with mIAP inh; purified mouse IAP, CDP-Star luminescence, 30 min; inhibition, % at 10 µM; hit rate 4.7% among 11,000; AID 434971, 2010;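 active = inhibition of at least 40% at 10 µM in either of the two replicates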;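 note: plate controls were DMSO wells with enzyme for no effect and buffer wells lacking enzyme for full effect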
Numbers without * were called inactive.

Results for C(=Nc1cccc2c(N=Cc3ccco3)cccc12)c1ccco1 ?
mIAP activ: 0.52; mIAP inh: 48.0*; hIAP block: 5.2; bIAP inh: -10.9; hIAP activ: 0.948; bIAP act: 1.1; mIAP inh conf: 40.8*

How did COC(=O)c1ccc(NC(=O)Cn2nc(-c3ccncc3)nc2SCC(=O)Nc2nccs2)cc1 do in these assays?
mIAP activ: 0.976; mIAP inh: 2.4; hIAP block: 14.0; bIAP inh: 4.1; hIAP activ: 0.86; bIAP act: 1

Results for O=C(Nc1ccc(OC(F)F)cc1)Nc1cccc(C(F)(F)F)c1 ?
mIAP activ: 3.22*; mIAP inh: -222.4; hIAP block: -20.5; bIAP inh: 12.3; hIAP activ: 1.21; bIAP act: 0.9; mIAP inh conf: -99.2

How did COc1ccc([C@H]2CC(=O)C=C(c3ccc4c(c3)sc3ccccc34)C2)cc1 do in these assays?
mIAP activ: 0.9; mIAP inh: 10.0; hIAP block: 11.1; hIAP activ: 0.889

Results for O=C(Nc1nc(-c2ccco2)c(-c2ccco2)s1)c1ccc(F)cc1F ?
mIAP activ: 0.487; mIAP inh: 51.3*; hIAP block: 7.8; hIAP activ: 0.922; mIAP inh conf: 59.6*

How did Cc1ccccc1NC(=S)NC(NC(=O)c1ccccc1C)C(Cl)(Cl)Cl (centres undefined) do in these assays?
mIAP activ: 2.05*; mIAP inh: -104.6; hIAP block: -31.4; bIAP inh: 4.1; hIAP activ: 1.31; bIAP act: 1; mIAP inh conf: -107.3

What do the screens show for `Cc1ccccc1NC(=S)NCc1ccc(F)cc1`?
mIAP activ: 1.07; mIAP inh: -7.4; hIAP block: -0.3; hIAP activ: 1

How did Cc1ccc(S(=O)(=O)N2CCCC2CNC(=O)C(=O)Nc2ccc(F)cc2)cc1 (centres undefined) do in these assays?
mIAP activ: 1.01; mIAP inh: -1.1; hIAP block: 4.1; hIAP activ: 0.959

Results for Cc1cc(O)c(C=O)c2c1C(=O)Oc1c(CO)c(O)c3c(c1O2)C(O)OC3=O (centres undefined) ?
mIAP activ: 0.134; mIAP inh: 86.6*; hIAP block: 14.3; bIAP inh: 14.8; hIAP activ: 0.857; bIAP act: 0.9; mIAP inh conf: 62.5*

Results for CCOC(=O)C1CCN(C(=O)CCCn2nc(C)c3c(C)n(-c4ccc(C)cc4)nc3c2=O)CC1 ?
mIAP activ: 1.02; mIAP inh: -2.0; hIAP block: -7.5; hIAP activ: 1.07

What do the screens show for `N#Cc1cc(Oc2ccc3ccccc3c2)c(-n2nnc3ccccc32)cc1C#N`?
mIAP activ: 0.972; mIAP inh: 2.8; hIAP block: 13.3; bIAP inh: 25.3; hIAP activ: 0.867; bIAP act: 0.7

How did O=C(NC1CCCC1)C(c1ccc(F)cc1)N(Cc1ccc(F)cc1)C(=O)c1ccn[nH]1 (centres undefined) do in these assays?
mIAP activ: 2.2*; mIAP inh: -119.8; hIAP block: -75.7; bIAP inh: -142.1; hIAP activ: 1.76; bIAP act: 2.4*; mIAP inh conf: -104.7

How did Cc1ccc([N+](=O)[O-])cc1S(=O)(=O)Nc1ccc(O)c(Sc2ncn[nH]2)c1 do in these assays?
mIAP activ: 0.266; mIAP inh: 73.4*; hIAP block: 73.3*; hIAP activ: 0.267; hIAP act conf: 7.2; mIAP inh conf: 89.1*

Results for Cc1ccc(CS(=O)Cc2ccc(C(=O)N3CCN(c4ccccn4)CC3)o2)cc1 (centres undefined) ?
mIAP activ: 0.972; mIAP inh: 2.8; hIAP block: 2.8; hIAP activ: 0.972

How did O=C(Cn1c(CSc2ccccc2)nc2ccccc21)Nc1ccccc1 do in these assays?
bIAP inh: -8.4; bIAP act: 1.1

How did O=C(CN1C(=O)NC2(CCCc3ccccc32)C1=O)NCc1cccs1 (centres undefined) do in these assays?
mIAP activ: 1.1; mIAP inh: -10.5; hIAP block: 1.5; hIAP activ: 0.985

How did CC1C(=O)NN=C1C(=O)N/N=C\c1ccc(O)cc1O (centres undefined) do in these assays?
mIAP activ: 0.349; mIAP inh: 65.1*; hIAP block: -149.4; bIAP inh: 2.2; hIAP activ: 2.49*; bIAP act: 1; hIAP act conf: -78.7*; mIAP inh conf: 60.2*

What do the screens show for `CCCCn1cnc2cc(C)c(C)cc21`?
mIAP activ: 0.951; mIAP inh: 4.9; hIAP block: 6.6; bIAP inh: 14.6; hIAP activ: 0.934; bIAP act: 0.9

Results for Cc1ccc(CNC(=S)NC2CCC(C(C)(C)C)CC2)cc1 (centres undefined) ?
mIAP activ: 4.55*; mIAP inh: -354.7; hIAP block: -107.4; hIAP activ: 2.07*; hIAP act conf: -26.3; mIAP inh conf: -99.9

What do the screens show for `CCOc1ccc(CNC(=O)C2CCN(c3nnc(C)c4c(C)n(-c5ccc(C)cc5)nc34)CC2)cc1`?
mIAP activ: 0.86; mIAP inh: 14.0; hIAP block: -47.4; hIAP activ: 1.47

How did Cc1nn(C)c(C)c1CNC(=O)Nc1cccc(Cl)c1 do in these assays?
mIAP activ: 1.23; mIAP inh: -23.4; hIAP block: -10.9; bIAP inh: -4.1; hIAP activ: 1.11; bIAP act: 1

What do the screens show for `Nc1c(/C=C2/C=CC(=O)C(O)=C2)c(=O)nc2sc(CC(=O)N3CCCCC3)nn12`?
mIAP activ: 0.388; mIAP inh: 61.2*; hIAP block: 54.2*; hIAP activ: 0.458; hIAP act conf: 3.9; mIAP inh conf: 83.1*

Results for COc1cc(NC(=S)NCCC(c2ccccc2)c2ccccc2)cc(OC)c1 ?
mIAP activ: 5.13*; mIAP inh: -412.8; hIAP block: 14.5; bIAP inh: 12.1; hIAP activ: 0.855; bIAP act: 0.9; mIAP inh conf: -227.5

What do the screens show for `OC[C@@H]1[C@@H](c2ccccc2)C(c2cccc(Cl)c2)=NN1c1ccccc1`?
mIAP activ: 2.51*; mIAP inh: -150.9; mIAP inh conf: -127.8

How did COc1ccccc1NC(=O)N1CCCC1C(=O)NCc1ccccc1Cl (centres undefined) do in these assays?
mIAP activ: 0.966; mIAP inh: 3.4; hIAP block: -3.5; hIAP activ: 1.03

Screens: PubChem, Sanford-Burnham Center for Chemical Genomics
